According to ChEMBL document CHEMBL2040809, “Synthesis and biological activity evaluation of cytidine-5'-deoxy-5-fluoro-N-[(alkoxy/aryloxy)] carbonyl-cyclic 2',3'-carbonates” (Eur J Med Chem, 2012):
In brackets after ≈: the same amount, converted by molar mass.

How the values were obtained:
Salmonella typhimurium [1] = assay: Mutagenic activity in Salmonella typhimurium TA98 at 0.312 to 5 mg/plate preincubated for 20 mins before addition in absence of liver S9 mixture; format: toxicity, organism-based; conditions: salmonella enterica subsp. enterica serovar typhimurium
Outline: (§1)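 Pre-incubation trial (Trial II) with histidine-dependent auxotrophs. Test solution is pre-incubated with bacterial suspension and S9 mix (10% v/v) or substitution buffer before plating on selective agar. Revertant colonies are counted against the concurrent vehicle control. Triplicate plates per dose and per control (negative, vehicle, positive reference mutagens).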

Salmonella typhimurium [2] = assay: Mutagenic activity in Salmonella typhimurium TA102 at 0.312 to 5 mg/plate measured after incubation of upside down for 48 hrs in presence of liver S9 mixture; format: toxicity, organism-based; conditions: salmonella enterica subsp. enterica serovar typhimurium, s9, 48 h
Outline: (§2)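 Plate incorporation trial (Trial I) with histidine-dependent auxotrophs. Revertant colonies are counted against the concurrent vehicle control. Each dose and each control, including negative, vehicle and positive reference mutagens, run in triplicate plates.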

HeLa = assay: Cytotoxicity against human HeLa cells after 3 days MTT assay; format: functional, cell-based; conditions: 72 h
Outline: (§3)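 Cells held as monolayers in DMEM with 10% supplement. Seeded in 96-well plates on day 0 at densities set by doubling time: 1 × 10⁴/mL for HeLa and NCI-69, 2 × 10⁴/mL for MCF-7, 3 × 10⁴/mL for PZ-HPV-7. Five dilutions (10⁻⁸–5 × 10⁻⁶ mol/l), freshly prepared, added for 72 h. Growth read by MTT (succinate dehydrogenase activity); IC50 derived.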

L1210 [3] = assay: Antitumor activity against mouse L1210 cells xenografted in BDF-1 mouse assessed as increase in mean survival time at 1.5 mmol/kg, po qd for 2 weeks; format: functional
Outline: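 Male BDF-1 mice inoculated intraperitoneally on day 0 with L1210 leukemia cells (1 × 10⁶/mL). Cells were kept in RPMI 1640 with 10% fetal bovine serum at 37 °C, 5% CO₂, subcultured once or twice weekly, and resuspended in PBS. Compounds were given orally, with maximum doses set from acute toxicity. Read-out was mean survival time versus untreated control.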

Salmonella typhimurium [4] = assay: Mutagenic activity in Salmonella typhimurium TA100 at 0.312 to 5 mg/plate preincubated for 20 mins before addition in presence of liver S9 mixture; format: toxicity, organism-based; conditions: salmonella enterica subsp. enterica serovar typhimurium; outline: as §1
Salmonella typhimurium [5] = assay: Mutagenic activity in Salmonella typhimurium TA98 at 0.312 to 5 mg/plate measured after incubation of upside down for 48 hrs in presence of liver S9 mixture; format: toxicity, organism-based; conditions: salmonella enterica subsp. enterica serovar typhimurium, s9, 48 h; outline: as §2
NCI-H69 = assay: Cytotoxicity against human NCI-H69 cells after 3 days MTT assay; format: functional, cell-based; conditions: NCI-H69, 72 h; outline: as §3
[6] = Cytotoxicity against human PZ-HPV-7 cells after 3 days MTT assay; format: functional, cell-based; conditions: 72 h; outline: as §3
Salmonella typhimurium [7] = assay: Mutagenic activity in Salmonella typhimurium TA1537 at 0.312 to 5 mg/plate preincubated for 20 mins before addition in absence of liver S9 mixture; format: toxicity, organism-based; conditions: salmonella enterica subsp. enterica serovar typhimurium; outline: as §1
Salmonella typhimurium [8] = assay: Mutagenic activity in Salmonella typhimurium TA100 at 0.312 to 5 mg/plate preincubated for 20 mins before addition in absence of liver S9 mixture; format: toxicity, organism-based; conditions: salmonella enterica subsp. enterica serovar typhimurium; outline: as §1
Salmonella typhimurium [9] = assay: Mutagenic activity in Salmonella typhimurium TA100 at 0.312 to 5 mg/plate measured after incubation of upside down for 48 hrs in absence of liver S9 mixture; format: toxicity, organism-based; conditions: salmonella enterica subsp. enterica serovar typhimurium; outline: as §2
Salmonella typhimurium [10] = assay: Mutagenic activity in Salmonella typhimurium TA102 at 0.312 to 5 mg/plate preincubated for 20 mins before addition in presence of liver S9 mixture; format: toxicity, organism-based; conditions: salmonella enterica subsp. enterica serovar typhimurium; outline: as §1
Salmonella typhimurium [11] = assay: Mutagenic activity in Salmonella typhimurium TA1535 at 0.312 to 5 mg/plate measured after incubation of upside down for 48 hrs in presence of liver S9 mixture; format: toxicity, organism-based; conditions: salmonella enterica subsp. enterica serovar typhimurium, s9, 48 h; outline: as §2
MCF7 = assay: Cytotoxicity against human MCF7 cells after 3 days MTT assay; format: functional, cell-based; conditions: MCF7, 72 h; outline: as §3
Salmonella typhimurium [12] = assay: Mutagenic activity in Salmonella typhimurium TA102 at 0.312 to 5 mg/plate measured after incubation of upside down for 48 hrs in absence of liver S9 mixture; format: toxicity, organism-based; conditions: salmonella enterica subsp. enterica serovar typhimurium; outline: as §2
Salmonella typhimurium [13] = assay: Mutagenic activity in Salmonella typhimurium TA102 at 0.312 to 5 mg/plate preincubated for 20 mins before addition in absence of liver S9 mixture; format: toxicity, organism-based; conditions: salmonella enterica subsp. enterica serovar typhimurium; outline: as §1
Salmonella typhimurium [14] = assay: Mutagenic activity in Salmonella typhimurium TA1535 at 0.312 to 5 mg/plate preincubated for 20 mins before addition in absence of liver S9 mixture; format: toxicity, organism-based; conditions: salmonella enterica subsp. enterica serovar typhimurium; outline: as §1
Salmonella typhimurium [15] = assay: Mutagenic activity in Salmonella typhimurium TA1535 at 0.312 to 5 mg/plate preincubated for 20 mins before addition in presence of liver S9 mixture; format: toxicity, organism-based; conditions: salmonella enterica subsp. enterica serovar typhimurium; outline: as §1
Salmonella typhimurium [16] = assay: Mutagenic activity in Salmonella typhimurium TA1535 at 0.312 to 5 mg/plate measured after incubation of upside down for 48 hrs in absence of liver S9 mixture; format: toxicity, organism-based; conditions: salmonella enterica subsp. enterica serovar typhimurium; outline: as §2
Salmonella typhimurium [17] = assay: Mutagenic activity in Salmonella typhimurium TA1537 at 0.312 to 5 mg/plate measured after incubation of upside down for 48 hrs in presence of liver S9 mixture; format: toxicity, organism-based; conditions: salmonella enterica subsp. enterica serovar typhimurium, s9, 48 h; outline: as §2
Salmonella typhimurium [18] = assay: Mutagenic activity in Salmonella typhimurium TA98 at 0.312 to 5 mg/plate measured after incubation of upside down for 48 hrs in absence of liver S9 mixture; format: toxicity, organism-based; conditions: salmonella enterica subsp. enterica serovar typhimurium; outline: as §2
Salmonella typhimurium [19] = assay: Mutagenic activity in Salmonella typhimurium TA100 at 0.312 to 5 mg/plate measured after incubation of upside down for 48 hrs in presence of liver S9 mixture; format: toxicity, organism-based; conditions: salmonella enterica subsp. enterica serovar typhimurium, s9, 48 h; outline: as §2
Salmonella typhimurium [20] = assay: Mutagenic activity in Salmonella typhimurium TA98 at 0.312 to 5 mg/plate preincubated for 20 mins before addition in presence of liver S9 mixture; format: toxicity, organism-based; conditions: salmonella enterica subsp. enterica serovar typhimurium; outline: as §1
Salmonella typhimurium [21] = assay: Mutagenic activity in Salmonella typhimurium TA1537 at 0.312 to 5 mg/plate measured after incubation of upside down for 48 hrs in absence of liver S9 mixture; format: toxicity, organism-based; conditions: salmonella enterica subsp. enterica serovar typhimurium; outline: as §2
Salmonella typhimurium [22] = assay: Mutagenic activity in Salmonella typhimurium TA1537 at 0.312 to 5 mg/plate preincubated for 20 mins before addition in presence of liver S9 mixture; format: toxicity, organism-based; conditions: salmonella enterica subsp. enterica serovar typhimurium; outline: as §1
L1210 [23] = assay: Antitumor activity against mouse L1210 cells xenografted in BDF-1 mouse assessed as increase in mean survival time at 0.16 mmol/kg, po administered 5 days in a week for 3 weeks
L1210 [24] = assay: Antitumor activity against mouse L1210 cells xenografted in BDF-1 mouse assessed as increase in mean survival time at 0.080 mmol/kg, po administered 5 days in a week for 3 weeks

**Q.** Which Activity (Salmonella typhimurium [1]) does the source give for CCCCCOC(=O)Nc1nc(=O)n([C@@H]2O[C@H](C)[C@H]3OC(=O)O[C@H]32)cc1F here?
**A.** Non-toxic

**Q.** What about the Activity (Salmonella typhimurium [2]) of the same compound?
**A.** Non-toxic

**Q.** And the IC50 (HeLa)?
**A.** 0.08 µg/mL (≈ 0.208 µM)

**Q.** What about the MST (L1210 [3]) of the same compound?
**A.** 17.3 days

**Q.** What about the Activity (Salmonella typhimurium [4]) of the same compound?
**A.** Non-toxic

**Q.** What about the Activity (Salmonella typhimurium [5]) of the same compound?
**A.** Non-toxic

**Q.** And the IC50 (NCI-H69)?
**A.** 180 µg/mL (≈ 467 µM)

**Q.** And the IC50 [6]?
**A.** 140 µg/mL (≈ 363 µM)

**Q.** What about the Activity (Salmonella typhimurium [7]) of the same compound?
**A.** Non-toxic

**Q.** What about the Activity (Salmonella typhimurium [8]) of the same compound?
**A.** Non-toxic

**Q.** And the Activity (Salmonella typhimurium [9])?
**A.** Non-toxic

**Q.** What about the Activity (Salmonella typhimurium [10]) of the same compound?
**A.** Non-toxic

**Q.** What about the Activity (Salmonella typhimurium [11]) of the same compound?
**A.** Non-toxic

**Q.** And the IC50 (MCF7)?
**A.** 80 µg/mL (≈ 208 µM)

**Q.** What about the Activity (Salmonella typhimurium [12]) of the same compound?
**A.** Non-toxic

**Q.** What about the Activity (Salmonella typhimurium [13]) of the same compound?
**A.** Non-toxic

**Q.** And the Activity (Salmonella typhimurium [14])?
**A.** Non-toxic

**Q.** What about the Activity (Salmonella typhimurium [15]) of the same compound?
**A.** Non-toxic

**Q.** And the Activity (Salmonella typhimurium [16])?
**A.** Non-toxic

**Q.** And the Activity (Salmonella typhimurium [17])?
**A.** Non-toxic

**Q.** And the Activity (Salmonella typhimurium [18])?
**A.** Non-toxic

**Q.** What about the Activity (Salmonella typhimurium [19]) of the same compound?
**A.** Non-toxic

**Q.** What about the Activity (Salmonella typhimurium [20]) of the same compound?
**A.** Non-toxic

**Q.** What about the Activity (Salmonella typhimurium [21]) of the same compound?
**A.** Non-toxic

**Q.** And the Activity (Salmonella typhimurium [22])?
**A.** Non-toxic

**Q.** Which results are given for CCCCCOC(=O)Nc1nc(=O)n([C@@H]2O[C@H](C)[C@@H](O)[C@H]2O)cc1F [CAPECITABINE]?
**A.** Activity (Salmonella typhimurium [1]): Non-toxic; MST (L1210 [23]): 19.6 days; Activity (Salmonella typhimurium [2]): Non-toxic; IC50 (HeLa): 0.05 µg/mL (≈ 0.139 µM); MST (L1210 [3]): 12.8 days; Activity (Salmonella typhimurium [4]): Non-toxic; MST (L1210 [24]): 20.3 days; Activity (Salmonella typhimurium [5]): Non-toxic; IC50 (NCI-H69): 300 µg/mL (≈ 835 µM); IC50 [6]: 160 µg/mL (≈ 445 µM); Activity (Salmonella typhimurium [7]): Non-toxic; Activity (Salmonella typhimurium [8]): Non-toxic; Activity (Salmonella typhimurium [9]): Non-toxic; Activity (Salmonella typhimurium [10]): Non-toxic; Activity (Salmonella typhimurium [11]): Non-toxic; IC50 (MCF7): 710 µg/mL (≈ 1980 µM); Activity (Salmonella typhimurium [12]): Non-toxic; Activity (Salmonella typhimurium [13]): Non-toxic; Activity (Salmonella typhimurium [14]): Non-toxic; Activity (Salmonella typhimurium [15]): Non-toxic; Activity (Salmonella typhimurium [16]): Non-toxic; Activity (Salmonella typhimurium [17]): Non-toxic; Activity (Salmonella typhimurium [18]): Non-toxic; Activity (Salmonella typhimurium [19]): Non-toxic; Activity (Salmonella typhimurium [20]): Non-toxic; Activity (Salmonella typhimurium [21]): Non-toxic; Activity (Salmonella typhimurium [22]): Non-toxic
